Drawing on ChEMBL document CHEMBL1146021, “Calcium channel antagonists discovered by a multidisciplinary approach” (J Med Chem, 2006), this text covers Activity, EC50 and IC50 for two molecules.

The species named for experiment [1] is Cavia porcellus. As to the kind of experiment: Negative chronotropic activity in guinea pig right atrium at 500 uM. It counts as functional, Cardiac atrium.
The species entered for experiment [2] is Cavia porcellus. As to the kind of experiment: Negative inotropic activity in guinea pig left atrium. It counts as functional. Conditions: Cardiac atrium. In a few lines:
(§1)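 Guinea-pig left atria driven at 1 Hz (0.6-0.8 ms pulses, about 50% threshold voltage) in PSS, 35 °C, pH 7.4, 95% O2/5% CO2. Isometric tension recorded. Cumulative concentrations 0.01-100 μM in DMSO (≤0.3%), each to steady state. Percent decrease in developed tension, n = 4-6. EC50 by Probit analysis.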

The species named for experiment [3] is Cavia porcellus. As to the kind of experiment: Negative inotropic activity in guinea pig left atrium at 500 uM. Format: functional, Cardiac atrium.
The species entered for experiment [4] is Cavia porcellus. Kind of experiment: Vasorelaxant activity assessed as inhibition of calcium-induced contraction of potassium ion-depolarized guinea pig aortic strips at 100 uM. Format: functional, Aorta. Also on record: scale not given: the % may be the effect or the level left. In short, it runs like this: (§2)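 Helicoidal guinea-pig aortic strips in aerated PSS at 35 °C, contracted with 80 mM KCl (K+ substituted for Na+). At plateau (about 45 min), compounds added cumulatively at 0.1-500 μM in DMSO vehicle. Relaxation measured isometrically. IC50 by Probit analysis, n = 6-8.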

The species named for experiment [5] is Cavia porcellus. As to the kind of experiment: Vasorelaxant activity assessed as inhibition of calcium-induced contraction of potassium ion-depolarized guinea pig aortic strips at 500 uM. Format: functional, Aorta. Also on record: scale not given: the % may be the effect or the level left. In short, it runs like this: as §2
For experiment [6], the species on record is Cavia porcellus. Kind of experiment: Negative inotropic activity in guinea pig left atrium at 1 uM. It counts as functional, Cardiac atrium. In a few lines:
as §1

The species named for experiment [7] is Cavia porcellus. Kind of experiment: Negative chronotropic activity in guinea pig right atrium at 10 uM. It counts as functional, Cardiac atrium. In a few lines: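 Spontaneously beating guinea-pig right atria in PSS, 35 °C, pH 7.4, 95% O2/5% CO2. Cumulative concentrations 0.01-100 μM in DMSO (≤0.3% in bath), each to steady state. Rate decrease taken as percent of control (pretreatment 170-195 beats/min), n = 6-8. EC30 by Probit analysis.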

For experiment [8], the species on record is Cavia porcellus. As to the kind of experiment: Vasorelaxant activity assessed as inhibition of calcium-induced contraction of potassium ion-depolarized guinea pig aortic strips. Conditions: Aorta. It counts as functional. In short, it runs like this:
as §2

The term EC50 denotes the midpoint of the concentration-response curve. For `O=S(=O)(c1ccc(Cl)cc1)N(Cc1ccsc1)S(=O)(=O)c1ccc(Cl)cc1`, the Activity in the experiment filed under Cavia porcellus [1] is 7%; in the experiment listed under Cavia porcellus [3] it was 71%; in the experiment filed under Cavia porcellus [4], 9%. In the experiment filed under Cavia porcellus [2], this molecule yielded an EC50 of 2550 nM.
As a reminder, the IC50 is the point on the concentration scale where inhibition reaches its midpoint. On to `C=CCN(c1ccccc1)S(=O)(=O)c1ccc(Cl)cc1`, for which the Activity in the experiment filed under Cavia porcellus [5] worked out at 54%; in the experiment filed under Cavia porcellus [6], 73%; in the experiment filed under Cavia porcellus [7], 5%. In the experiment listed under Cavia porcellus [2], this molecule came in with an EC50 of 310 nM. Moreover, the IC50 in the experiment listed under Cavia porcellus [8] was 17700 nM.
